Screening data deposited in PubChem by The Scripps Research Institute Molecular Screening Center.
A selection: hits, their analogues and other compounds. The true share with any hit is near 3.3%.
PRMT1 inh – PRMT1 (human) inhibition, primary screen | Q99873 | recombinant PRMT1, activity-based probe fluorescence polarization | inhibition, % at 2.79 µM | actives 1.3% (n = 370,000) | AID 652257;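 active means inhibition above about 21% made by adding two undisclosed values, limit read from the data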
TDP2 absorb – blocks human TDP2 phosphodiesterase activity | actives 0.34% (n = 370,000) | AID 720702 | inhibition, % at 12.8 µM | recombinant TDP2, T5PNP hydrolysis, p-nitrophenol absorbance 415 nm;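 active means inhibition above the mean of all tested compounds plus 3 SD, set per campaign, cut at about 25% in these data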;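 further: 0% = DMSO with enzyme and 100% = buffer with substrate but no TDP2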
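System: recombinant human TDP2 / Amount: 120 nM TDP2 per well / Also added: 5 mM T5PNP chromogenic substrate / Doses: 12.8 µM single point, 1% DMSO / Incubation: 2 h at 37 °C / Detection: p-Nitrophenol epi absorbance / Evaluation: % inhibition relative to enzyme-containing and enzyme-free wells / Repeats: singlicate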
MBD2 inh – MBD2-methylated oligo binding inhibition; actives 0.31% (n = 370,000); AID 686964; inhibition, % at 4.4 µM; TR-FRET, MBD2 binding to methylated oligonucleotide; Q9UBB5; in the data active means inhibition above about 13%
SIAE primary – blocks human sialic acid acetylesterase; inhibition, % at 9.66 µM; Q9HAT2; actives 0.69% (n = 370,000); SIAE FP-Rh probe binding, fluorescence polarization; AID 1053197;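 active means inhibition above a cutoff: mean of compounds within the control limits plus 3 SD of those, cut at about 17% in these data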;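 further: 0% = plate median of compound wells and 100% = probe without SIAE protein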
UHRF1 binding – UHRF1 methyl-DNA binding inhibition; Q96T88; AID 687016; actives 0.75% (n = 370,000); inhibition, % at 4.4 µM; UHRF1 binding to methylated oligo, TR-FRET; in the data active means inhibition above about 21%;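 further: UHRF1 SRA domain binding a hemimethylated CpG hairpin DNA probe; 0% = median of test compound wells and 100% = reference inhibitor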
Target sequence (Q96T88 whole entry, looked up, the tested form may be a part): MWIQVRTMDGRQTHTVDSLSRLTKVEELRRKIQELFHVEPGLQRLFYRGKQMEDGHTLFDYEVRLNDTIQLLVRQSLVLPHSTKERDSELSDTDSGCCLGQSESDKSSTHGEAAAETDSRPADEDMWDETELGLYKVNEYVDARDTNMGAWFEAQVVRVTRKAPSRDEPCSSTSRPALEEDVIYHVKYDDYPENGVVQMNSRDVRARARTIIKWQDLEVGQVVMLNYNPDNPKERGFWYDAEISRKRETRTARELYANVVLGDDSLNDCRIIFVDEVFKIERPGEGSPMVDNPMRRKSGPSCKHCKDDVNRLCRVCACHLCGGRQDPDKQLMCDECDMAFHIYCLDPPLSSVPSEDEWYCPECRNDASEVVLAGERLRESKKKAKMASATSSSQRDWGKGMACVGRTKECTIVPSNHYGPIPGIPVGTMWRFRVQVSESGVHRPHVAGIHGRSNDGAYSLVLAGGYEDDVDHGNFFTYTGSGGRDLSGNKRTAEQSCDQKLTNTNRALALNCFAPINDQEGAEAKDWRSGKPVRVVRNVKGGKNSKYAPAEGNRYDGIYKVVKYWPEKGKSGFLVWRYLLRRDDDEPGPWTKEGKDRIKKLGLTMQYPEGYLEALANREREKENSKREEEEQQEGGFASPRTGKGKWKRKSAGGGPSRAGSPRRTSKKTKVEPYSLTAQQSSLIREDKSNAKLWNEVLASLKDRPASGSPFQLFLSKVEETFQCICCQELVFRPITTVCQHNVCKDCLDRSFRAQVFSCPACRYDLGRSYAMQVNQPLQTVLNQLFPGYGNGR
LEDGF integ inh – blocks HIV-1 LEDGF/p75-dependent DNA integration. TR-FRET IN-LEDGF/p75 DNA integration, Eu/Cy5. inhibition, % at 3.7 µM. actives 0.64% (n = 370,000);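 active means inhibition above the screen-wide mean plus 3 SD, cut at about 13% in these data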;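 further: signal is the Cy5 over europium emission ratio at 671 and 618 nm; 0% = plate median of compound wells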
* hit, by the source's call; + = active, no number.

SMILES	PRMT1 inh	TDP2 absorb	MBD2 inh	SIAE primary	UHRF1 binding	LEDGF integ inh
Nc1ccc(-c2c3ccc(=O)cc-3oc3cc(O)ccc23)cc1C(=O)O	71*	-15	-28	13	-46	4
CCCCS(=O)(=O)N1CCCc2nc(-c3ccc(OC)cc3)ccc21	-5	-2	2	4	2	3
NC1=NC(=Nc2cccc(S(N)(=O)=O)c2)c2ccccc21	1	4	-1	-5	-2	1
CCOc1ccc(-n2nnc3c(=O)n(CC(=O)Nc4cc(C)on4)cnc32)cc1	-1	0	1	5	0	-1
CCCNC(=O)c1nnsc1S(=O)(=O)c1ccc(Cl)cc1	78*	-2	8	5	2	0
COc1ccc(C(=O)CSc2nnc(-c3ccco3)n2C)cc1	24*	-7	-8	9	4	1
O=[n+]1cc(-c2ccccc2)n([O-])c2c1CCC2	-2	9	5	1	21*	0
CSC1SCC2C(=O)N(C)C(C(C)C)C(=O)OCC(NC(=O)c3cnc4ccccc4n3)C(=O)NC(C)C(=O)N(C)C1C(=O)N(C)C(C(C)C)C(=O)OCC(NC(=O)c1cnc3ccccc3n1)C(=O)NC(C)C(=O)N2C (stereo not given)	-2	4	95*	-8	-35	-51
CC(=O)N1C[C@H]2CON(C)[C@H]2C[C@H]1c1ccccc1Br	-1	0	0	2	-2	4
COc1cc2c(C(F)(F)F)c(-c3ccsc3)oc(=O)c2cc1OC	3	5	7	-3	21*	1
CC(=O)Nc1ccc(SC[C@H](CC(C)C)N2CCN(CC(C)C)CCC2=O)cc1	23*	-6	2	-1	-1	-4
CCCCCCCCN1C(=O)[C@@H](CC(=O)NCCCN2CCCC2=O)C[C@@]2(C(=O)OC)C1=C[C@H](C1CCCC1)O[C@@H]2C	-3	-6	1	0	1	-2
CC(C)NC(=O)N(C)C[C@H]1OCCCC[C@H](C)Oc2ccc(NS(=O)(=O)c3ccccc3)cc2C(=O)N([C@H](C)CO)C[C@H]1C	2	3	7	-3	22*	5
COc1cccc(N2CCN(C(=O)c3ccc(CS(=O)c4ccccc4C)o3)CC2)c1 (stereo not given)	-4	-11	2	-1	1	2
C/C(=N\NC(=O)c1nc2ccccn2c1C)c1ccc2c(c1)OCO2	1	9	-1	-2	-2	-2
COC(=O)[C@]12C[C@H](CC(=O)N3CCSCC3)C(=O)N(CCC3=CCCCC3)C1=C[C@H](C(C)C)O[C@@H]2C1CC1	-2	-15	0	-2	0	0
O=C(Cn1nc(C(F)(F)F)cc1C1CC1)NCc1ccccc1F	-2	5	-3	1	21*	5
CCCNc1cc(=S)nc(N)[nH]1	22*	6	-3	7	-16	1
CC(C)C(=O)NC(=S)Nc1sc2c(c1C(N)=O)CCCC2	10	5	6	-6	50*	1
COC(=O)[C@H](C(C)C)N1Cc2nnn(Cc3ccc(C)cc3)c2-c2cc(F)ccc2S1(=O)=O	-2	8	-1	-6	-2	3
CC(C)C(=O)Nc1cccc(N2CCN(CCCN3C(=O)C4CCCCN4C3=O)CC2)c1 (stereo not given)	-2	-3	5	1	23*	2
O=C(Nc1ccc(Cl)cc1)C1CCCN1S(=O)(=O)c1cccnc1 (stereo not given)	0	4	5	-5	-2	0
CC(=O)CC[C@@H]1CC[C@]2(CCCN(C(=O)C3CCCCC3)C2)O1	-2	4	-2	8	-1	-1
COC(=O)CCCn1cc(CN2CC(N3CCN(C)CC3)CS2(=O)=O)nn1 (stereo not given)	3	-3	8	9	24*	5
CCCCCCN1CCS(=O)(=O)N(Cc2ccc(Cl)cc2)C(C(=O)OC)C1 (stereo not given)	4	-2	0	4	0	-3
SMILES	PRMT1 inh	TDP2 absorb	MBD2 inh	SIAE primary	UHRF1 binding	LEDGF integ inh
Cc1ccc(Cn2nnc3c2-c2cc(F)ccc2S(=O)(=O)N(C(C)(C)C)C3)cc1	-4	-16	3	4	4	2
OCCN1CCN(c2ncnc3c2ncn3[C@H]2CN(Cc3ccc(Cl)cc3)C[C@@H](CO)O2)CC1	-3	14	4	3	2	-2
CCOC(=O)C1=C(C)N(c2ccccc2)C(=O)/C1=C\c1ccco1	0	11	4	5	-1	1
CC(C)C(=O)OCCCN1C(=O)CCC12CCC(c1ccccc1)CC2 (stereo not given)	0	-5	1	1	2	-3
O=S1(=O)CCOCCCN1Cc1ccccc1F	-2	6	-3	9	41*	1
N#Cc1cccc(NC(=O)COC(=O)c2ccccc2Sc2ccccc2C#N)c1	0	-2	-4	-15	34*	2
COc1ccc(S(=O)(=O)NCc2ccc3c(c2)cc(C)n3C)cc1	-2	-4	-7	18*	-5	8
O=C(O)c1cc([N+](=O)[O-])ccc1NCCc1ccccc1	0	-8	11	-6	25*	-3
O=C(Nc1ccc(F)cc1)OCc1cn(Cc2cccc(F)c2)nn1	2	7	0	-2	4	-2
O=C(O)CCCCCn1c(SCC(=O)c2ccc(O)c(O)c2)nc2ccsc2c1=O	24*	-5	1	13	7	6
C=CCN(CC#Cc1ccccc1)Cc1ccc(OC)cc1OC	-4	1	0	-2	-2	-1
CCCCCCSc1cc(-c2nc3ccc(Cl)cn3c2NC2CCCCC2)ccc1OC	1	3	0	1	58*	0
CCOC(=O)C1CCCN(C(=O)c2ccc(-c3ccc([N+](=O)[O-])cc3)o2)C1 (stereo not given)	24*	-7	0	-1	4	3
CCC(C)(C)n1nnnc1C(c1cc2cc(C)ccc2[nH]c1=O)N1CCCC1 (stereo not given)	22*	0	-10	6	-11	5
O=c1oc2c3c4c(cc2s1)CCCN4CCC3	75*	7	-4	14	-7	10
CC(C)(C)N(NS(=O)(=O)c1ccc(F)cc1)c1ccccc1	22*	-4	-7	7	-2	-2
CC(C)NC(=O)N[C@@H]1C[C@@H]2O[C@H](CO)CC[C@@H]2O[C@@H]1CCc1ccc(-c2ccccc2F)cc1	1	-6	8	6	2	-4
CC1CN(C(=O)c2ccccc2Oc2ccccc2)CC(C)O1 (stereo not given)	-3	8	4	-7	33*	3
COc1ccc(-c2noc(C3CCCN(C(=O)Nc4ccc5c(c4)OCO5)C3)n2)cc1 (stereo not given)	-1	2	0	2	0	2
